Results as given in the EternaBench riboswitch data.

Tested on: MS2 coat protein
Assay: apparent Kd, MS2 coat protein; higher = weaker binding; RNA-MaP array; FMN 200 µM where present
In short: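 Designs on Illumina sequencing-chip clusters, transcribed by stalled E. coli RNA polymerase, were exposed to SNAP-549-labelled MS2 coat protein in doubling steps from 0.7 or 1.5 nM up to 3 µM, without and then with constant ligand. The buffer held 100 mM Tris-HCl pH 7.5, 80 mM KCl, 4 mM MgCl2, BSA, DTT, yeast tRNA and Tween-20. Apparent Kd values are medians of filtered per-cluster binding-curve fits to green signal normalised to red-channel RNA signal and control-cluster median Fmax.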

[1] = designed as: OFF switch for flavin mononucleotide, no ligand
[2] = ligand present: flavin mononucleotide, designed as: OFF switch for flavin mononucleotide
[3] = designed as: ON switch for flavin mononucleotide, no ligand
[4] = ligand present: flavin mononucleotide, designed as: ON switch for flavin mononucleotide

Row | Sequence | apparent Kd [1] [µM] | apparent Kd [2] [µM] | apparent Kd [3] [µM] | apparent Kd [4] [µM]
1 | CGAUAACAUAGUUAUCCGUAGCGAACAUGAGGAUCACCCAUGUAGGAUAUGUUACUAAACUAGUAACAGAAGGACAUGAGUCUU | 0.0349 | 0.263 |  | 
2 | UUAUUAUAUGUAGGAUAUGCAUAUAAUUAUUGUGCAGAAGGACAUGAGGAUCACCCAUGUAUAUUAUUAUUAUAUAUUAUAUAU | 0.0249 | 0.0143 |  | 
3 | UGUCGGAGCAGAGGAUAUUACAUGAGGAUCACCCAUGUAUGAACCAGUAGCUGGAAACAGCAAUGUAAGAAGGCUGCUCCGACA | 0.0109 | 0.0913 |  | 
4 | GAUCCUUCUGUUAGGAUAUGCUACGGGCUUCCGCUGCAGAAGGAACAUGAGGAUCACCCAUGUCAAAUAAAAUC | 0.0201 | 0.0802 |  | 
5 | UAAUAGUAUGUUAGGAUAUGCUGGUCCUUGGAUCAGCAGAAGGAACAUGAGGAUCACCCAUGUAGACUAUUUUA | 0.0155 | 0.03 |  | 
6 | ACAAGAUCAGGAUAUACAUGAGGAUCACCCAUGUAUAUCAAAAAAGGGCUUUCUACAUGUAGAAGGGAUCUUGU | 0.0139 | 0.0118 |  | 
7 | CAGCAAAAGUAGAAGGCAGUACUGAUUCAGUACUGAGGAUAUACAUGAGGAUCACCCAUGUGUUCCAGCUGAAUAAUAAAAUAA | 0.00889 | 0.116 |  | 
8 | UGAACUAUGUAGAAGGCCCGCAUGAAAAUGACGGGAGGAUAUACAUGAGGAUCACCCAUGUGAAGAGCAAGAGGGUUUAACAGA | 0.282 | 0.163 |  | 
9 | AUAAAACAUGAGGAUCACCCAUGUAAAAAUAUGGGAGGAUAUGCGAAAUAAAAUAAAUAAGCAGAAGGCCUAAAAA |  |  | 0.0504 | 0.0237
10 | AAUUGACACGUAGGAUAUCGAUCUAUAUUAACUCGAGAAGGACGUACAUGAGGAUCACCCAUGUUUAAUGGAGUAGAUAAGUUG | 0.102 | 0.289 |  | 
11 | AAUGUAUCCUCGGGAUCCACAUGAGGAUCACCCAUGUAGACUCAGGAUAUCCAAUGCGUUGGCAGGGAGAAGGGAGCUCGCAUG | 0.0337 | 0.0387 |  | 
12 | AGGGAGUGAGGAUAUGCUGCUCGUCACUUGCGUGAUGAGUAGCAGAAGGUACAUGAGGAUCACCCAUGUAAAAA | 0.0284 | 0.019 |  | 
13 | UAUAUAUAGUAAGGAUAUGUAAUUAUUCUAUAAACAGAAGGUACUGACAUGAGGAUCACCCAUGUUUUAGUGUGGGCAUGUAGA | 0.0434 | 0.046 |  | 
14 | UGUCGGAGCAGAGGAUAUACAUGAGGAUCACCCAUGUAAGAAAGUGAAGCCUGGAAACAGGCAAUGUAGAAGGCUGCUCCGACA | 0.0124 | 0.0863 |  | 
15 | CCUCCACAUGAGGAUCACCCAUGUCAGGAUAUCGUGUGUUUUUUUUCGGUCGUGCGUGCGAGAAGGGACGUCUU | 0.026 | 0.0297 |  | 
16 | UACAUGAGGAUCACCCAUGUUUUGUCGUGUAUGGUAUUUAUCUAGGAUAUCAUUUUAGUUAGUUAUGAGAAGGAGAAUAUUAAU | 0.0322 | 0.0316 |  | 
17 | CUGAGCUGAGGAUAUACAUGAGGAUCACCCAUGUGAAGUAGCUUGCGUACAGGCAGAUGUAGAAGGCAGUUCGG | 0.0391 | 0.179 |  | 
18 | AAAUUUAACGAAGGAUAUGCUGACAUGAGGAUCACCCAUGUGUGCCUUGUGUUACUGACUCGGAAGCAGAAGGUCGUAUACAUA | 0.4 | 0.552 |  | 
19 | CCUCUACAUGAGGAUCACCCAUGUGAGGAUAUCUCGGAGCAGCCUAUUAAGGCGCUCCAGAGAAGGCACGUGUA | 0.0193 | 0.0283 |  | 
20 | UGUCUAUAUGAAGGAUAUCUAAGCAUAAACCGUAGAGAAGGUCAAUAGUACAUGAGGAUCACCCAUGUUAGAAUUGAAGGGUUU | 0.0176 | 0.0232 |  | 
21 | CCGCGCUGUCGAGAGGAUAUGCGGUGAUGGACAUGAGGAUCACCCAUGUUAGCGAUAGCAUUACUGUAGAAGGCUCUACGGCGGC |  |  | 0.0166 | 0.0173
22 | CUGGCCCAGCCCGCCUAGUUCGGGAGAAGGAGGAGACAUGAGGAUCACCCAUGUGGCCUUAUCUCCUAGGAUAUCCCGGCGGGU | 0.00532 | 0.0179 |  | 
23 | AUUGCCUUUGUCAGGAUAUCUGAGGUCGAAAGUGAAGAGAAGGGACAUGAGGAUCACCCAUGUAGUGGUACGCA | 0.144 | 0.431 |  | 
24 | GGCAAUAUGUAGGAUAUCGUAUCGGAAACGAUACGAGAAGGGCAAACAUGAGGAUCACCCAUGUUCUUCAAGCC | 0.013 | 0.0166 |  | 
25 | GAUAUAGAGCAGGAUAUCUUAGAUAUGUAAUAAAGAGAAGGGCUCACAUGAGGAUCACCCAUGUGGUCCUAGAU | 0.0185 | 0.113 |  | 
26 | UGUUACUAGUAAGGAUAUACUUGCGACUAGCUUGUAGAAGGUACAGUCUUUUGUAUAACAUGUUUACAUGAGGAUCACCCAUGU |  |  | 0.00905 | 0.00838
27 | CAGGUAGCUACAGGAUAUACACAGCUCAGUAAACUGAGCAAAAGAACUACAUGAGGAUCACCCAUGUAGAAGGGUAGCUGCCUG | 0.0168 | 0.0188 |  | 
28 | GCUAGUAUUGCAGGAUAUUGAGAAUAAUUAUUACAAGAAGGGCAUAACAUGAGGAUCACCCAUGUAUUCCUUAAUGAUACUAGC | 0.00631 | 0.00713 |  | 

Row | Sequence | apparent Kd [1] [µM] | apparent Kd [2] [µM] | apparent Kd [3] [µM] | apparent Kd [4] [µM]
29 | CGGGAUAGGAAGGGCGAAAGCCCACAUGAGGAUCACCCAUGUAGAAGGCGGGCCGCAACGCGGCCCGAGGAUAUACACUAUCCA | 0.00663 | 0.0126 |  | 
30 | CUUUUGUGAGGAUAUUCGUAGUAGGGUCAUGGCAUUAUUAUGGAGAAGGCACAUGAGGAUCACCCAUGUACCUU | 0.0197 | 0.0275 |  | 
31 | UAGAAGUCAGGAUAUCCUGCUCGUCACUUGCGUGAUGAGUAGGAGAAGGGACAUGAGGAUCACCCAUGUAAAGG | 0.188 | 0.258 |  | 
32 | GCUUUAUUGGUCAGGAUAUACAUUUGUUACUCUUUGUAGAAGGGACAUGAGGAUCACCCAUGUACAUUACAUUC | 0.0232 | 0.0243 |  | 
33 | UUAUUAUAUGUAGGAUAUGCAUAUUAUUAUUGUGCAGAAGGACAUGAGGAUCACCCAUGUAUAUUAUUAUUAUAUAUUAUAUAU | 0.0309 | 0.0497 |  | 
34 | AGAUACAGGCAGAAGGGUUGGUAAGUUGGGUCAACAGGAUAUGCCUCUGUGACAUGAGGAUCACCCAUGUUACCAAACAGUCUU |  |  | 0.583 | 0.0495
35 | AUCCUGCGAGGAUAUACAUAAUUUUUUUCGUUUUGACUCGAACAUGAGGAUCACCCAUGUAGAAGGUGCUACAC | 0.0337 | 0.0301 |  | 
36 | UCCAACCCUGUGAGGAUAUCGUCCAUUUUUUGUUACGAGAAGGCACAUGAGGAUCACCCAUGUUUUUUAUUUUU | 0.0219 | 0.134 |  | 
37 | AGAGAGAGCACAGGAUAUCCGCGCACAUGUAGCGGAGAAGGGUGACCUUUUUGCACAUGAGGAUCACCCAUGUCCAGCACCACA |  |  | 0.0397 | 0.0217
38 | GUGGUCAGACAUGAGGAUCACCCAUGUGGAAUAAAUAACACACAGGAUAUCAAAUAUAAAAUAUAUGAGAAGGGUGGAUUGGUG |  |  |  | 0.224
39 | AUCACCUCGUCAGGAUAUACGUCACUGCGUCAGCAGUGUGGUAAGAUCACAUGAGGAUCACCCAUGUAGAAGGGACGAGCUGAU | 0.0146 | 0.268 |  | 
40 | GAUAGAGAGCAGGAUAUCUUAGAAAUGUAUUAUAGAGAAGGGCUCACAUGAGGAUCACCCAUGUGGUCCUAGAU | 0.0164 | 0.108 |  | 
41 | UAAUAAUAAUAAUAGCAGAAUUACAUGAGGAUCACCCAUGUAUAGGAUAUCGUCAGGAAUACUGACGAGAAGGAUACAUACUGC | 0.0178 | 0.0256 |  | 
42 | AAUAACAGAGGAUAUACUGUUUUAUGUGUUUAUUGUUUUAAACAUGAGGAUCACCCAUGUAGAAGGCUGAGUAA | 0.0389 | 0.039 |  | 
43 | CUUUUGUGAGGAUAUUAGUAGUAAAUAAAUAAAAUUACUAUUGAGAAGGCACAUGAGGAUCACCCAUGUUCCUC | 0.0314 | 0.182 |  | 
44 | CCUUUGAAGAUCCUAGAUUUCGACAUGAGGAUCACCCAUGUGCAGGAUAUCGUGCCAGUGAUGUGCGAGAAGGGCAGUCUCUGC | 0.0508 | 0.0551 |  | 
45 | AGAAACUACGAGAAGGACAAAAAAGGUGCCGCAAACAUGAGGAUCACCCAUGUAGGAUAUCGUAGUUUCAGGAUCGUGAGAUCA | 0.0165 | 0.0983 |  | 
46 | AAGGGUUGUGAGGAUAUGGCUUACCAAUUGGUACCAGAAGGCGCUACAUGAGGAUCACCCAUGUGGGUCGUCCC | 0.0518 | 0.0829 |  | 
47 | UUGGACGUCGUAGGAUAUGUAGGAUAUUCCUACAUGAGGAUCACCCAUGUUGACAUGGAAGAAGGACAGAAGGACAAUGUCCAU |  |  | 0.414 | 0.0075
48 | UGACUGCGUAGAAUUAGCAGCUGACAGGAUAUGACAUGAGGAUCACCCAUGUGAAAUAAGAAGAGUCAGAAGGGUCACGACACA | 0.00951 | 0.00879 |  | 
49 | CUCAAACAUGAGGAUCACCCAUGUCAGGAUAUGAUACUAUGUACUUCGGUACAUAGUAUCAGAAGGGAUAUGAA | 0.0876 | 0.111 |  | 
50 | UCAUACAUUCGAGGAUAUCGGUGAUAACUCUAACGAGAAGGCGAUUUAAAACAUAAUGCUGUAGACAUGAGGAUCACCCAUGUA |  |  | 0.416 | 0.145
51 | GUGGCUAGUGCAGGAUAUUGGCGCGUGUAGUGUCGAGAAGGGCACAUGAGGAUCACCCAUGUGAUCAAUCACUGCUAAGGCCGC | 0.00704 | 0.00731 |  | 
52 | GCACGGCAUGUAGGAUAUGCAUAGCAUUGCUAUGCAGAAGGACAUGAGGAUCACCCAUGUAUGUAUUCCAUACAUUUCCCGUGC | 0.0055 | 0.00765 |  | 
53 | UCCCUAAGGCGGACCGACCAUACAUGAGGAUCACCCAUGUCGAGAAGGUGCUCACGGGUGGGUGGCAAGGAUAUCGGGUCGGAA |  |  | 0.0698 | 0.0365
54 | CAGCGAUAGCUAAAGUAUCUAUCAGAGGAUAUUUAUGAAACAUGAGGAUCACCCAUGUGAAACUGGGAGAAGGCUGAUAGAUAG |  |  | 0.0119 | 0.00547
55 | AUGUGGUGCGUAGGAUAUCAUUGAAGAAAACCCUGAGAAGGACGUGAGGACAUGAGGAUCACCCAUGUGGAUCACCCAUGUCAU | 0.315 | 0.283 |  | 
